# Tests used:
# E6SM [1] = assay: 50% Minimum inhibitory concentration which is required to reduce cytopathogenicity induced by (G) strain of HSV-2 virus on human E6SM cells.; assay type: functional
# Summary of the method: (§1)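 Confluent cell monolayers infected with 100 CCID50 virus and left 1 h for adsorption. Residual virus then removed and compound added at serial dilutions (400, 200, 100 ... µg/mL). Value is the concentration giving 50% reduction of CPE.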
# HEL [2] = assay: 50% Minimum inhibitory concentration which is required to reduce cytopathogenicity induced by (G) strain of HSV-2 virus on human embryonic HEL cells.; assay type: functional; summary of the method: as §1
# MT4 [3] = assay: 50% effective concentration of compound which is required to protect human MT-4 cells against cytopathogenicity of HIV-2.; assay type: functional, cell-based
# HEL [4] = assay: 50% Minimum inhibitory concentration which is required to reduce cytopathogenicity induced by TK-(B2006) strain of HSV-1 virus on human embryonic HEL cells.; assay type: functional; summary of the method: as §1
# MT4 [5] = assay: Cytotoxic concentration which is required to reduce human MT-4 cell viability by 50%.; assay type: functional
# CEM-TK(-) [6] = assay: Cytotoxic concentration which is required to reduce CEM/TK- cell viability by 50%.; assay type: functional; conditions: Homo sapiens
# HEL [7] = assay: 50% Minimum inhibitory concentration which is required to reduce cytopathogenicity induced by (KOS) strain of HSV-1 virus on human embryonic HEL cells.; assay type: functional; summary of the method: as §1
# [8] = Selectivity index of HIV-1 and HIV-2 with respect to CEM cells; assay type: functional, CCRF-CEM
# Summary of the method: (§2)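 Selectivity index calculated as average CC50 divided by average EC50. Each average comes from two independent experiments, using HIV-1 (IIIB) and HIV-2 (ROD) in CEM or MT-4 cells.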
# CCRF-CEM [9] = assay: 50% effective concentration of compound which is required to protect human CEM cells against HIV-2 induced giant cell formation.; assay type: functional, cell-based
# Summary of the method: (§3)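 CEM cells at 250000–300000 cells/mL infected with HIV-1 (IIIB) or HIV-2 (ROD) at 100 CCID50/mL. Infected cells mixed with serial compound dilutions and incubated 4 days at 37 °C. Syncytium (giant cell) formation then scored. Values averaged over two independent experiments.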
# E6SM [10] = assay: 50% Minimum inhibitory concentration which is required to reduce cytopathogenicity induced by (KOS) strain of HSV-1 virus on human E6SM cells.; assay type: functional; summary of the method: as §1
# FM3A [11] = assay: EC50 is the cytotoxic concentration of compound required to reduce FM3A/TK- (Thymidine kinase deficient murine mammary carcinoma cells) cell viability by 50%.; assay type: functional, cell-based; conditions: Mus musculus
# Summary of the method: (§4)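 Murine L1210 or FM3A-derived cells seeded at 5 × 10^5 cells/mL with varying compound concentrations. Incubated 2 days at 37 °C in humidified CO2. Viable cells counted with a Coulter counter. Value is the concentration reducing viable cell number by 50%.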
# E6SM [12] = assay: 50% Minimum inhibitory concentration which is required to reduce cytopathogenicity induced by (Lyons) strain of HSV-2 virus on human E6SM cells.; assay type: functional; summary of the method: as §1
# CEM-TK(-) [13] = assay: 50% effective concentration of compound which is required to protect Thymidine kinase deficient human CEM (CEM/TK-) cells against HIV-2.; assay type: functional, cell-based
# E6SM [14] = assay: 50% Minimum inhibitory concentration which is required to reduce cytopathogenicity induced by (196) strain of HSV-2 virus on human E6SM cells.; assay type: functional; summary of the method: as §1
# [15] = Selectivity index of HIV-1 and HIV-2 with respect to MT-4 cells; assay type: functional, MT4; summary of the method: as §2
# FM3A [16] = assay: EC50 is the cytotoxic concentration of compound required to reduce FM3A/TK- HSV-1TK+ cell viability by 50%.; assay type: functional, cell-based; conditions: Mus musculus; summary of the method: as §4
# E6SM [17] = assay: 50% Minimum inhibitory concentration which is required to reduce cytopathogenicity induced by (F) strain of HSV-1 virus on human E6SM cells.; assay type: functional; summary of the method: as §1
# MOLT-4 = assay: EC50 is the cytotoxic concentration of compound required to reduce Molt4/C8 (human T-lymphocyte) cell viability by 50%.; assay type: functional, cell-based
# Summary of the method: (§5)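 Human CEM or Molt-4 cells seeded at 7.5 × 10^5 cells/mL with varying compound concentrations. Incubated 3 days at 37 °C in humidified CO2. Viable cells counted with a Coulter counter. Value is the concentration reducing viable cell number by 50%.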
# E6SM [18] = assay: 50% Minimum inhibitory concentration which is required to reduce cytopathogenicity induced by TK-(B2006) strain of HSV-1 virus on human E6SM cells.; assay type: functional; summary of the method: as §1
# FM3A [19] = assay: EC50 is the cytotoxic concentration of compound required to reduce FM3A (murine mammary carcinoma cells) cell viability by 50%.; assay type: functional, cell-based; conditions: Mus musculus; summary of the method: as §4
# E6SM [20] = assay: 50% Minimum inhibitory concentration which is required to reduce cytopathogenicity induced by (Mc Intyre) strain of HSV-1 virus on human E6SM cells.; assay type: functional; summary of the method: as §1
# MT4 [21] = assay: 50% effective concentration of compound which is required to protect human MT-4 cells against cytopathogenicity of HIV-1.; assay type: functional, cell-based
# HEL [22] = assay: 50% Minimum inhibitory concentration which is required to reduce cytopathogenicity induced by (Mc Intyre) strain of HSV-1 virus on human embryonic HEL cells.; assay type: functional; summary of the method: as §1
# L1210 = assay: EC50 is the cytotoxic concentration of compound required to reduce L1210 (murine leukemia cells) cell viability by 50%.; assay type: functional, cell-based; conditions: Mus musculus; summary of the method: as §4
# CCRF-CEM [23] = assay: Cytotoxic concentration which is required to reduce human CEM cell viability by 50%.; assay type: functional; summary of the method: as §5
# CCRF-CEM [24] = assay: 50% effective concentration of compound which is required to protect human CEM cells against HIV-1 induced giant cell formation.; assay type: functional, cell-based; summary of the method: as §3
# [25] = Minimum cytotoxic concentration which causes microscopically detectable alteration of normal cell morphology after 2 days of incubation.; assay type: functional; conditions: 48 h
# Summary of the method: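 Uninfected E6SM cells exposed to compound for 2 days. Minimum concentration giving a microscopically detectable change in normal cell morphology recorded.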
# HEL [26] = assay: 50% Minimum inhibitory concentration which is required to reduce cytopathogenicity induced by (Lyons) strain of HSV-2 virus on human embryonic HEL cells.; assay type: functional; summary of the method: as §1
SMILES,MIC (E6SM [1]) [µg/mL],MIC (HEL [2]) [µg/mL],EC50 (MT4 [3]) [µg/mL],MIC (HEL [4]) [µg/mL],CC50 (MT4 [5]) [µg/mL],CC50 (CEM-TK(-) [6]) [µg/mL],MIC (HEL [7]) [µg/mL],Selectivity index [8],EC50 (CCRF-CEM [9]) [µg/mL],MIC (E6SM [10]) [µg/mL],EC50 (FM3A [11]) [µg/mL],MIC (E6SM [12]) [µg/mL],EC50 (CEM-TK(-) [13]) [µg/mL],MIC (E6SM [14]) [µg/mL],Selectivity index [15],EC50 (FM3A [16]) [µg/mL],MIC (E6SM [17]) [µg/mL],EC50 (MOLT-4) [µg/mL],MIC (E6SM [18]) [µg/mL],EC50 (FM3A [19]) [µg/mL],other results
Cc1cn(C2CC([N+](=O)[O-])C(CO)O2)c(=O)[nH]c1=O (stereo unspecified),> 200,20,2.2,> 50,93,> 200,5,>1.7,100,> 200,> 200,> 200,> 100,> 200,79,> 200,> 200,70,> 200,> 200,MIC (E6SM [20]): > 200 µg/mL; EC50 (MT4 [21]): 1 µg/mL; MIC (HEL [22]): 20 µg/mL; EC50 (L1210): 58 µg/mL; CC50 (CCRF-CEM [23]): 168 µg/mL; EC50 (CCRF-CEM [24]): > 100 µg/mL; MCC [25]: > 200 µg/mL; MIC (HEL [26]): 25 µg/mL
CO/N=C1/C[C@H](n2cc(C)c(=O)[nH]c2=O)O[C@@H]1CO.CO/N=C1\C[C@H](n2cc(C)c(=O)[nH]c2=O)O[C@@H]1CO,> 200,> 50,4.6,> 50,182,> 200,50,8,27,> 200,> 200,> 200,> 100,> 200,64,> 200,> 200,> 200,> 200,> 200,MIC (E6SM [20]): > 200 µg/mL; EC50 (MT4 [21]): 3.3 µg/mL; MIC (HEL [22]): > 50 µg/mL; EC50 (L1210): 112 µg/mL; CC50 (CCRF-CEM [23]): > 200 µg/mL; EC50 (CCRF-CEM [24]): 26 µg/mL; MCC [25]: > 200 µg/mL; MIC (HEL [26]): 35 µg/mL
